According to ChEMBL document CHEMBL1147985, “Novel benzodifuran analogs as potent 5-HT2A receptor agonists with ocular hypotensive activity” (Bioorg Med Chem Lett, 2007):

Assays:
[1] = target: T1, 5-hydroxytryptamine receptor 2A (Rattus norvegicus, UniProt P14842); assay: Displacement of [125I]DOI from 5HT2A receptor in rat cerebral cortex; type: tissue-based
Outline: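 Competition binding against the agonist radioligand [125I]DOI at rat brain (cerebral cortex) 5-HT2A receptors. Values are means of at least three experiments.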

[2] = target: 5-hydroxytryptamine receptor 2A (Rattus norvegicus) (UniProt P14842); assay: (§1) Agonist activity at 5HT2A receptor in rat A7r5 cells assessed as intracellular calcium mobilization relative to 5HT; type: functional, cell-based
Sequence of 5-hydroxytryptamine receptor 2A (Rattus norvegicus) (P14842 whole entry): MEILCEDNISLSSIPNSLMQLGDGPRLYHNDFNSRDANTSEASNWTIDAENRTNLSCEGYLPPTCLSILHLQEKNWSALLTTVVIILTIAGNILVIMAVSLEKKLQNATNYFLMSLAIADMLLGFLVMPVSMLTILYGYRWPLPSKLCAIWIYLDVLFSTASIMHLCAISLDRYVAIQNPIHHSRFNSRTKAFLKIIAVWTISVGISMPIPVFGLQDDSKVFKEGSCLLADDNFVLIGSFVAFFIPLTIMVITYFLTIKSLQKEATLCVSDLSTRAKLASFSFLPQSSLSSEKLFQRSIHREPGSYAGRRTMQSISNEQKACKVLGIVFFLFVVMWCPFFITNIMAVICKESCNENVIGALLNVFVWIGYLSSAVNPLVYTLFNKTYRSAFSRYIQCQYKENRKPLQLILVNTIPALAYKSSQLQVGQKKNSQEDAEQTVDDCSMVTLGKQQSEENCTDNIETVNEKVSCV
Outline: (§2)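 Native 5-HT2 receptors in rat vascular smooth muscle A7r5 cells; receptor-mediated intracellular Ca2+ mobilization read on FLIPR. Emax expressed relative to the 5-HT response. Values are means of at least three experiments.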

[3] = target: T1, 5-hydroxytryptamine receptor 2A; assay: as §1; type: functional, cell-based; outline: as §2
[4] = target: 5-hydroxytryptamine receptor 2A (Rattus norvegicus) (UniProt P14842); assay: Agonist activity at 5HT2A receptor in rat A7r5 cells assessed as intracellular calcium mobilization; type: functional, cell-based; outline: as §2
[5] = target: 5-hydroxytryptamine receptor 2B (Rattus norvegicus, UniProt P30994); assay: Agonist activity at 5HT2B receptor in rat stomach fundus assessed as […] relative to 5HT; type: functional
Sequence of 5-hydroxytryptamine receptor 2B (P30994 whole entry): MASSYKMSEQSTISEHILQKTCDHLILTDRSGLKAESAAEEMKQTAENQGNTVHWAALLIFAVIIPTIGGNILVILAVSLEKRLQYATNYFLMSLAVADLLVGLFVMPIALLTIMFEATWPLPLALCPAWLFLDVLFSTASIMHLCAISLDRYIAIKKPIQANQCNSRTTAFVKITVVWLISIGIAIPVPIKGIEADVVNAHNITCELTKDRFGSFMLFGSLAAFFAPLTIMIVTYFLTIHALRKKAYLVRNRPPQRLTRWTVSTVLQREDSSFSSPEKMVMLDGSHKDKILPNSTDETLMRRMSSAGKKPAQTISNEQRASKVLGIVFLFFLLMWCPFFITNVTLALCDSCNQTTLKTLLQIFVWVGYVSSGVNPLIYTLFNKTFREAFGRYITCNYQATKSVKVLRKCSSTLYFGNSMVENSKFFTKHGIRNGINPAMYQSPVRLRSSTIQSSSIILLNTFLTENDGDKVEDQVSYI
Outline: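 Functional 5-HT2B response measured in isolated rat stomach fundus tissue, run by a contract lab. Emax given relative to 5-HT. Means of at least three experiments.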

[6] = target: T2, 5-hydroxytryptamine receptor 2C (Rattus norvegicus, UniProt P08909); assay: Agonist activity at 5HT2C receptor expressed in […] cells assessed as intracellular calcium mobilization relative to 5HT
T2 sequence (P08909 whole entry): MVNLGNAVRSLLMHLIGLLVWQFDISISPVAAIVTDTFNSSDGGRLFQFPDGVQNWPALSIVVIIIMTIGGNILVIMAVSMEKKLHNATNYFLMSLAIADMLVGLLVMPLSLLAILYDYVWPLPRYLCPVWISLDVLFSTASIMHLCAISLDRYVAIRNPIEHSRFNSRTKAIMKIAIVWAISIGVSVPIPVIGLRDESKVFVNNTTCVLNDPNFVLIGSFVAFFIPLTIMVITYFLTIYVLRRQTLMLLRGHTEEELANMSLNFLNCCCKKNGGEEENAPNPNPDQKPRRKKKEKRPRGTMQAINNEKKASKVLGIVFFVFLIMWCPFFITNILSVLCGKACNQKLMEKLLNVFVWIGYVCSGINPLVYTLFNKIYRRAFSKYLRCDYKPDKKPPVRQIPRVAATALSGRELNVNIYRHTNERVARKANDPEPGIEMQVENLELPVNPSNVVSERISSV

[7] = target: T3, 5-hydroxytryptamine receptor 2C (Rattus norvegicus) (UniProt P08909); assay: Agonist activity at 5HT2C receptor expressed in […] cells assessed as intracellular calcium mobilization; type: functional, cell-based
T3 sequence (whole entry): T2 sequence (P08909 whole entry)
Outline: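 SR3T3 cells expressing recombinant rat 5-HT2C receptor; intracellular Ca2+ mobilization measured on FLIPR, as for the A7r5 assay. Emax taken relative to 5-HT. Values are means of at least three experiments.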

Cynomolgus monkey = assay: Reduction of intra ocular pressure in cynomolgus monkey at 300 ug; type: functional, organism-based, Macaca fascicularis, Eye; set-up: Activity: scale not given: the % may be the effect or the level left

T1 sequence (P14842 whole entry): as the sequence (P14842 whole entry) above

CC(N)Cc1c2c(c(Br)c3c1OCC3)OCC2 (stereo not given)
IC50 [1]: 0.3 nM
Emax [2]: 47%
EC50 [3]: 13 nM

Cc1noc(Cc2c3c(c(C[C@@H](C)N)c4c2OCC4)OCC3)n1
IC50 [1]: 1.6 nM
Emax [4]: 33%
EC50 [5]: 130 nM
EC50 [6]: 689 nM
Emax [7]: 69%
EC50 [3]: 49.2 nM

C[C@@H](N)Cc1c2c(c(CCC(=O)O)c3c1OCC3)OCC2
IC50 [1]: 4700 nM
Emax [2]: 15%
EC50 [3]: > 1000 nM

Cc1noc(-c2c3c(c(C[C@@H](C)N)c4c2OCC4)OCC3)n1
IC50 [1]: 910 nM
Emax [2]: 27%
EC50 [3]: 8190 nM

C[C@@H](N)Cc1c2ccoc2c(CO)c2ccoc12
IC50 [1]: 0.31 nM
Emax [2]: 38%
EC50 [3]: 33 nM

COC(=O)CCc1c2c(c(C[C@@H](C)N)c3c1OCC3)OCC2
IC50 [1]: 0.86 nM
Emax [2]: 40%
EC50 [3]: 26 nM

COc1cc(C[C@@H](C)N)c(OC)cc1I
IC50 [1]: 0.46 nM
Emax [4]: 33%
Emax [2]: 33%
EC50 [3]: 17.8 nM
EC50 (Cynomolgus monkey; Macaca fascicularis, Eye): 2.72 nM

COCCOCc1c2c(c(C[C@@H](C)N)c3c1OCC3)OCC2
IC50 [1]: 0.88 nM
Emax [4]: 50%
EC50 [5]: 5.8 nM
EC50 [6]: 8.6 nM
Emax [7]: 93%
EC50 [3]: 71 nM

COCc1c2ccoc2c(C[C@@H](C)N)c2ccoc12
IC50 [1]: 0.11 nM
Emax [2]: 72%
EC50 [3]: 3.6 nM

C[C@@H](N)[C@@H](O)c1c2c(c(Br)c3c1OCC3)OCC2 (racemic)
IC50 [1]: 2.6 nM
Emax [2]: 56%
EC50 [3]: 87.8 nM

C[C@@H](N)[C@H](O)c1c2c(c(Br)c3c1OCC3)OCC2
IC50 [1]: 0.7 nM
Emax [4]: 96%
EC50 [5]: 6.2 nM
EC50 [6]: 39 nM
Emax [7]: 100%
EC50 [3]: 32.7 nM
Activity (Cynomolgus monkey): 24%

C[C@@H](N)Cc1c2c(c(CO)c3c1OCC3)OCC2
IC50 [1]: 1 nM
Emax [2]: 43%
EC50 [3]: 175 nM

Cc1noc(CCc2c3c(c(C[C@@H](C)N)c4c2OCC4)OCC3)n1
IC50 [1]: 1 nM
Emax [2]: 7%
EC50 [3]: > 10000 nM

COCc1c2c(c(C[C@@H](C)N)c3c1OCC3)OCC2
IC50 [1]: 0.28 nM
Emax [4]: 54%
EC50 [6]: 12.6 nM
Emax [7]: 99%
EC50 [3]: 12 nM
Activity (Cynomolgus monkey): 36.8%

Cc1noc(Cc2c3ccoc3c(C[C@@H](C)N)c3ccoc23)n1
IC50 [1]: 0.38 nM
Emax [4]: 60%
EC50 [5]: 23 nM
EC50 [6]: 82 nM
Emax [7]: 95%
EC50 [3]: 16.9 nM
Activity (Cynomolgus monkey): 27%

C[C@@H](N)Cc1c2c(c(CC(=O)O)c3c1OCC3)OCC2
IC50 [1]: 104 nM
Emax [2]: 45%
EC50 [3]: 4970 nM

COC(=O)c1c2c(c(C[C@@H](C)N)c3c1OCC3)OCC2
IC50 [1]: 14 nM
Emax [2]: 48%
EC50 [3]: 880 nM
